Where two headings read alike, the source gives them in different places. Values belong to the compound of their own block, whether it stands above or below them.
How the values were obtained:
LEF/TCF = experiment: TCF reporter activity in DISC1 knockdown cells; assay type: cell-based
[1] = tested on: DISC1 knockdown AHP cells; experiment: BrdU incorporation in DISC1 knockdown AHP cells; assay type: cell-based
Procedure, shortened: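 Lentivirus-transduced AHPs (GFP marker) seeded on polyornithine/fibronectin-coated coverslips and pulsed with BrdU (10 µM) in medium for 2 hours. Fixed in 4% paraformaldehyde and immunostained for BrdU. Five random fields and over 500 cells counted per experiment. Read-out is the percentage of GFP-positive cells also BrdU-positive.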

[2] = tested on: adult hippocampal progenitor proliferation in dentate gyrus; assay type: in vivo, mouse; conditions: 2 mg/kg every other day for 2 weeks, n=5
[3] = tested on: neural progenitor proliferation in mouse embryonic brains; experiment: BrdU labeling in shRNA electroporated embryonic brains; assay type: in vivo
GSK3β [4] = experiment: GSK3β surface plasmon resonance; assay type: binding; conditions: SPR, peptide 25 µM
GSK3β [5] = experiment: In vitro GSK3β kinase assay; assay type: biochemical; conditions: for Inhibition of GSK3β: in vitro kinase assay

Compound: Cn1cc(C2=C(c3ccc(Cl)cc3Cl)C(=O)NC2=O)c2ccccc21 [SB-216763]
- TCF activity (LEF/TCF): rescued TCF activity in DISC1 knockdown cells to control levels
- Cell proliferation evaluated by BrdU incorporation [1]: restored cell proliferation
- Number of BrdU positive cells ([2]; DISC1 shRNA-1 injected mice): rescued the reduction in BrdU positive cells
- Number of BrdU positive cells ([2]; mice infected with control virus): significantly increased
- BrdU labeling index ([3]; DISC1 shRNA electroporated embryonic brains): rescued the BrdU labeling index
- BrdU labeled cells ([3]; control shRNA electroporated mouse embryonic brains): increased BrdU labeled cells

Compound: DISCtide2: 15-mer peptide that encompasses mDISC1 amino acids 211 to 225 (SFSFIQLSLGAAGER)
- Percent theoretical maximal response (GSK3β [4]): 238%
- Inhibition of GSK3β kinase activity (GSK3β [5]; data not shown, concentration not given): failed to inhibit

Compound: Cc1c[nH]c(-c2cnc(NCCNc3ccc(C#N)cn3)nc2-c2ccc(Cl)cc2Cl)n1 [CHIR-99021]
- TCF activity (LEF/TCF): rescued TCF activity in DISC1 knockdown cells to control levels

Other lines, results leading:

- Percent theoretical maximal response (GSK3β [4]): 62%
- Inhibition of GSK3β (GSK3β [5]; 80 µM peptide): did not inhibit
Compound: Peptide-neg: synthesized peptide from mDISC1 spanning amino acids 40–77 (GYMRSTAGSGIGFLSPAVGMPHPSSAGLTGQQSQHSQS)

- Percent theoretical maximal response (GSK3β [4]): 197%
- Potency of GSK3β inhibition compared with L803-mts (GSK3β [5]; dose-response curve, n=3): more potently than L803-mts
- Dose dependence of inhibition of recombinant GSK3β catalytic activity (GSK3β [5]; in vitro): dose dependent
- Inhibition of GSK3β (GSK3β [5]; 10 µM peptide): inhibited
Compound: DISCtide-1: synthesized peptide from mDISC1 spanning amino acids 195 to 238 (PADIASLPGFQDTFTSSFSFIQLSLGAAGERGEAEGCLPSREAE)

From paper PMC2704382 (Cell, 2009)
